{
  "source": "ChEMBL document CHEMBL1151702",
  "about": "“Using an aryl phenanthroimidazole moiety as a conjugated flexible intercalator to improve the hybridization efficiency of a triplex-forming oligonucleotide” (Bioorg Med Chem, 2008)",
  "format_in_all_cases": "nucleic-acid assay",
  "key": {"Nucleic Acid [1]": {"tested_on": "Nucleic Acid", "assay": "Binding affinity to synthetic double stranded DNA D1 at 1.5 uM at pH 6.0 by thermal denaturation study", "summary_of_the_method": "(§1)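 Parallel triplex melting: target duplex assembled from strands at 1.0 µM each, TFO third strand added at 1.5 µM. Buffer 20 mM sodium cacodylate, 100 mM NaCl, 10 mM MgCl₂, at the pH of the line. Samples heated to 80 °C for 5 min, cooled to 5 °C and held 30 min. Absorbance read at 260 nm while heating at 1.0 °C/min; Tm taken as the first-derivative maximum.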"}, "Nucleic Acid [2]": {"tested_on": "Nucleic Acid", "assay": "Binding affinity to synthetic double stranded DNA D1 at 1.5 uM at pH 7.2 by thermal denaturation study", "summary_of_the_method": "as §1"}, "Nucleic Acid [3]": {"tested_on": "Nucleic Acid", "assay": "Binding affinity to synthetic oligonucleotide ON19 at 1.0 uM at pH 7.2 by thermal denaturation study", "summary_of_the_method": "(§2)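 Duplex melting: complementary strands at 1.0 µM each in 20 mM sodium cacodylate, 100 mM NaCl, 10 mM MgCl₂, at the pH of the line. Annealed at 80 °C for 5 min, then cooled to 5 °C and held 30 min. UV absorbance read at 260 nm with heating at 1.0 °C/min; Tm is the maximum of the first-derivative curve.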"}, "Nucleic Acid [4]": {"tested_on": "Nucleic Acid", "assay": "Binding affinity to synthetic oligonucleotide ON19 at 1.0 uM at pH 6.0 by thermal denaturation study", "summary_of_the_method": "as §2"}, "Nucleic Acid [5]": {"tested_on": "Nucleic Acid", "assay": "Binding affinity to synthetic oligonucleotide ON18 at 1.0 uM at pH 6.0 by thermal denaturation study", "summary_of_the_method": "as §2"}, "Nucleic Acid [6]": {"tested_on": "Nucleic Acid", "assay": "Binding affinity to synthetic oligonucleotide ON20 at 1.0 uM at pH 7.0 by thermal denaturation study", "summary_of_the_method": "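DNA/RNA antiparallel duplex: each strand at 1.0 µM in 10 mM sodium phosphate, 140 mM NaCl, 1 mM EDTA, pH 7.0. Heated to 80 °C for 5 min, cooled to 5 °C and held 30 min. Absorbance followed at 260 nm during a 1.0 °C/min temperature ramp; Tm is the first-derivative maximum.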"}},
  "data": [
    {"smiles": "Cc1cn([C@H]2C[C@H](OP(=O)(O)OC[C@H]3O[C@@H](n4ccc(N)nc4=O)C[C@@H]3OP(=O)(O)OC[C@H]3O[C@@H](n4cc(C)c(=O)[nH]c4=O)C[C@@H]3OP(=O)(O)O[C@@H](COCc3ccc(C#Cc4ccc5ccc6cccc7ccc4c5c67)cc3)COC[C@H]3O[C@@H](n4cc(C)c(=O)[nH]c4=O)C[C@@H]3OP(=O)(O)OC[C@H]3O[C@@H](n4cc(C)c(=O)[nH]c4=O)C[C@@H]3O[PH](O)(O)OC[C@H]3O[C@@H](n4cc(C)c(=O)[nH]c4=O)C[C@@H]3OP(=O)(O)OC[C@H]3O[C@@H](n4cc(C)c(=O)[nH]c4=O)C[C@@H]3OP(=O)(O)OC[C@H]3O[C@@H](n4cc(C)c(=O)[nH]c4=O)C[C@@H]3O)[C@@H](COC[C@H](COCc3ccc(C#Cc4ccc5ccc6cccc7ccc4c5c67)cc3)OP(=O)(O)O[C@H]3C[C@H](n4cc(C)c(=O)[nH]c4=O)O[C@@H]3COP(=O)(O)O[C@H]3C[C@H](n4cc(C)c(=O)[nH]c4=O)O[C@@H]3COP(=O)(O)O[C@H]3C[C@H](n4ccc(N)nc4=O)O[C@@H]3COP(=O)(O)O[C@H]3C[C@H](n4ccc(N)nc4=O)O[C@@H]3COP(=O)(O)O[C@H]3C[C@H](n4ccc(N)nc4=O)O[C@@H]3COP(=O)(O)O[C@H]3C[C@H](n4ccc(N)nc4=O)O[C@@H]3CO)O2)c(=O)[nH]c1=O", "values": [
      {"measurement": "Tm", "setting": "Nucleic Acid [1]", "value": 56.5, "unit": "°C"},
      {"measurement": "Tm", "setting": "Nucleic Acid [2]", "value": 43, "unit": "°C"},
      {"measurement": "Tm", "setting": "Nucleic Acid [3]", "value": 38, "unit": "°C"},
      {"measurement": "Tm", "setting": "Nucleic Acid [4]", "value": 41, "unit": "°C"},
      {"measurement": "Tm", "setting": "Nucleic Acid [5]", "value": 38, "unit": "°C"}
    ]},
    {"smiles": "Cc1cn([C@H]2C[C@H](OP(=O)(O)OC[C@H]3O[C@@H](n4cc(C)c(=O)[nH]c4=O)C[C@@H]3OP(=O)(O)OC[C@H]3O[C@@H](n4cc(C)c(=O)[nH]c4=O)C[C@@H]3O[PH](O)(O)OC[C@H]3O[C@@H](n4cc(C)c(=O)[nH]c4=O)C[C@@H]3OP(=O)(O)OC[C@H]3O[C@@H](n4cc(C)c(=O)[nH]c4=O)C[C@@H]3OP(=O)(O)OC[C@H]3O[C@@H](n4cc(C)c(=O)[nH]c4=O)C[C@@H]3O)[C@@H](COC[C@@H](CCOc3ccc(-c4nc5c6ccccc6c6ccccc6c5[nH]4)c4ccccc34)OP(=O)(O)O[C@H]3C[C@H](n4ccc(N)nc4=O)O[C@@H]3COP(=O)(O)O[C@H]3C[C@H](n4cc(C)c(=O)[nH]c4=O)O[C@@H]3COP(=O)(O)O[C@H]3C[C@H](n4cc(C)c(=O)[nH]c4=O)O[C@@H]3COP(=O)(O)O[C@H]3C[C@H](n4cc(C)c(=O)[nH]c4=O)O[C@@H]3COP(=O)(O)O[C@H]3C[C@H](n4ccc(N)nc4=O)O[C@@H]3COP(=O)(O)O[C@H]3C[C@H](n4ccc(N)nc4=O)O[C@@H]3COP(=O)(O)O[C@H]3C[C@H](n4ccc(N)nc4=O)O[C@@H]3COP(=O)(O)O[C@H]3C[C@H](n4ccc(N)nc4=O)O[C@@H]3CO)O2)c(=O)[nH]c1=O", "values": [
      {"measurement": "Tm", "setting": "Nucleic Acid [1]", "value": 35.5, "unit": "°C"},
      {"measurement": "Tm", "setting": "Nucleic Acid [6]", "value": 49, "unit": "°C"},
      {"measurement": "Tm", "setting": "Nucleic Acid [2]", "value": 18.5, "unit": "°C"},
      {"measurement": "Tm", "setting": "Nucleic Acid [3]", "value": 46, "unit": "°C"},
      {"measurement": "Tm", "setting": "Nucleic Acid [4]", "value": 46, "unit": "°C"},
      {"measurement": "Tm", "setting": "Nucleic Acid [5]", "value": 23, "unit": "°C"}
    ]},
    {"smiles": "Cc1cn([C@H]2C[C@H](OP(=O)(O)OC[C@H]3O[C@@H](n4cc(C)c(=O)[nH]c4=O)C[C@@H]3OP(=O)(O)OC[C@H]3O[C@@H](n4cc(C)c(=O)[nH]c4=O)C[C@@H]3O[PH](O)(O)OC[C@H]3O[C@@H](n4cc(C)c(=O)[nH]c4=O)C[C@@H]3OP(=O)(O)OC[C@H]3O[C@@H](n4cc(C)c(=O)[nH]c4=O)C[C@@H]3OP(=O)(O)OC[C@H]3O[C@@H](n4cc(C)c(=O)[nH]c4=O)C[C@@H]3O)[C@@H](COC[C@@H](CCOc3ccc(-c4ncc[nH]4)c4ccccc34)OP(=O)(O)O[C@H]3C[C@H](n4ccc(N)nc4=O)O[C@@H]3COP(=O)(O)O[C@H]3C[C@H](n4cc(C)c(=O)[nH]c4=O)O[C@@H]3COP(=O)(O)O[C@H]3C[C@H](n4cc(C)c(=O)[nH]c4=O)O[C@@H]3COP(=O)(O)O[C@H]3C[C@H](n4cc(C)c(=O)[nH]c4=O)O[C@@H]3COP(=O)(O)O[C@H]3C[C@H](n4ccc(N)nc4=O)O[C@@H]3COP(=O)(O)O[C@H]3C[C@H](n4ccc(N)nc4=O)O[C@@H]3COP(=O)(O)O[C@H]3C[C@H](n4ccc(N)nc4=O)O[C@@H]3COP(=O)(O)O[C@H]3C[C@H](n4ccc(N)nc4=O)O[C@@H]3CO)O2)c(=O)[nH]c1=O", "values": [
      {"measurement": "Tm", "setting": "Nucleic Acid [1]", "value": 13.5, "unit": "°C"}
    ]},
    {"smiles": "Cc1cn([C@H]2C[C@H](OP(=O)(O)OC[C@H]3O[C@@H](n4cc(C)c(=O)[nH]c4=O)C[C@@H]3OP(=O)(O)OC[C@H]3O[C@@H](n4cc(C)c(=O)[nH]c4=O)C[C@@H]3OP(=O)(O)OC[C@H]3O[C@@H](n4ccc(N)nc4=O)C[C@@H]3OP(=O)(O)OC[C@H]3O[C@@H](n4cc(C)c(=O)[nH]c4=O)C[C@@H]3OP(=O)(O)OC[C@H]3O[C@@H](n4cc(C)c(=O)[nH]c4=O)C[C@@H]3OP(=O)(O)OC[C@H]3O[C@@H](n4cc(C)c(=O)[nH]c4=O)C[C@@H]3O[PH](O)(O)OC[C@H]3O[C@@H](n4cc(C)c(=O)[nH]c4=O)C[C@@H]3OP(=O)(O)OC[C@H]3O[C@@H](n4cc(C)c(=O)[nH]c4=O)C[C@@H]3OP(=O)(O)OC[C@H]3O[C@@H](n4cc(C)c(=O)[nH]c4=O)C[C@@H]3O)[C@@H](COP(=O)(O)O[C@H]3C[C@H](n4ccc(N)nc4=O)O[C@@H]3COP(=O)(O)O[C@H]3C[C@H](n4ccc(N)nc4=O)O[C@@H]3COP(=O)(O)O[C@H]3C[C@H](n4ccc(N)nc4=O)O[C@@H]3COP(=O)(O)O[C@H]3C[C@H](n4ccc(N)nc4=O)O[C@@H]3COP(=O)(O)O[C@H](CO)COCc3ccc(C#Cc4ccc5ccc6cccc7ccc4c5c67)cc3)O2)c(=O)[nH]c1=O", "values": [
      {"measurement": "Tm", "setting": "Nucleic Acid [1]", "value": 44.5, "unit": "°C"},
      {"measurement": "Tm", "setting": "Nucleic Acid [2]", "value": 20.5, "unit": "°C"},
      {"measurement": "Tm", "setting": "Nucleic Acid [3]", "value": 52, "unit": "°C"},
      {"measurement": "Tm", "setting": "Nucleic Acid [4]", "value": 53, "unit": "°C"},
      {"measurement": "Tm", "setting": "Nucleic Acid [5]", "value": 36, "unit": "°C"}
    ]},
    {"smiles": "Cc1cn([C@H]2C[C@H](OP(=O)(O)OC[C@H]3O[C@@H](n4cc(C)c(=O)[nH]c4=O)C[C@@H]3OP(=O)(O)OC[C@H]3O[C@@H](n4cc(C)c(=O)[nH]c4=O)C[C@@H]3O[PH](O)(O)OC[C@H]3O[C@@H](n4cc(C)c(=O)[nH]c4=O)C[C@@H]3OP(=O)(O)OC[C@H]3O[C@@H](n4cc(C)c(=O)[nH]c4=O)C[C@@H]3OP(=O)(O)OC[C@H]3O[C@@H](n4cc(C)c(=O)[nH]c4=O)C[C@@H]3O)[C@@H](COC[C@@H](COCc3ccc(C#Cc4ccc5ccc6cccc7ccc4c5c67)cc3)OP(=O)(O)O[C@H]3C[C@H](n4ccc(N)nc4=O)O[C@@H]3COP(=O)(O)O[C@H]3C[C@H](n4cc(C)c(=O)[nH]c4=O)O[C@@H]3COP(=O)(O)O[C@H]3C[C@H](n4cc(C)c(=O)[nH]c4=O)O[C@@H]3COP(=O)(O)O[C@H]3C[C@H](n4cc(C)c(=O)[nH]c4=O)O[C@@H]3COP(=O)(O)O[C@H]3C[C@H](n4ccc(N)nc4=O)O[C@@H]3COP(=O)(O)O[C@H]3C[C@H](n4ccc(N)nc4=O)O[C@@H]3COP(=O)(O)O[C@H]3C[C@H](n4ccc(N)nc4=O)O[C@@H]3COP(=O)(O)O[C@H]3C[C@H](n4ccc(N)nc4=O)O[C@@H]3CO)O2)c(=O)[nH]c1=O", "values": [
      {"measurement": "Tm", "setting": "Nucleic Acid [1]", "value": 39.5, "unit": "°C"},
      {"measurement": "Tm", "setting": "Nucleic Acid [2]", "value": 21.5, "unit": "°C"},
      {"measurement": "Tm", "setting": "Nucleic Acid [4]", "value": 44.5, "unit": "°C"},
      {"measurement": "Tm", "setting": "Nucleic Acid [5]", "value": 30, "unit": "°C"}
    ]}
  ]
}
